What was measured:
Rattus norvegicus [1] = assay: Maximum fall in systolic blood pressure, intervals from 1 to 6 hours at a dose of 10 mg/kg administered per orally; assay type: functional, Artery; settings: route oral
Summary of the method: (§1)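 DOCA/NaCl-treated hypertensive rats, kept at least 2 months after surgery (body weight 300–450 g), selected at systolic pressure of 160 mmHg or more. Compound given orally by dosing needle into the esophagus as a solution or suspension in 1% w/v methylcellulose. Systolic pressure measured by tail-cuff in restrained rats at 33.5 °C, before dosing and at intervals from 1 to 6 h; each reading was the mean of at least six recordings.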

Rattus norvegicus [2] = assay: Maximum fall in systolic blood pressure at interval from 1 to 6 hours at a dose of 30 mg/kg when administered perorally in rats; assay type: functional, Artery; settings: route oral; summary of the method: as §1
Rattus norvegicus [3] = assay: Maximum fall in systolic blood pressure, intervals from 1 to 6 hours at a dose of 100 mg/kg administered per orally; assay type: functional, Artery; settings: route oral; summary of the method: as §1
Rattus norvegicus [4] = assay: Maximum fall in systolic blood pressure at interval from 1 to 6 hours at a dose of 3 mg/kg when administered perorally in rats; assay type: functional, Artery; settings: route oral; summary of the method: as §1
Rattus norvegicus [5] = assay: Maximum fall in systolic blood pressure at interval from 1 to 6 hours at a dose of 1 mg/kg when administered perorally in rats; assay type: functional, Artery; settings: route oral; summary of the method: as §1
Rattus norvegicus [6] = assay: Maximum fall in systolic blood pressure at interval from 1 to 6 hours at a dose of 0.3 mg/kg when administered perorally in rats; assay type: functional, Artery; settings: route oral; summary of the method: as §1
Rattus norvegicus [7] = organism: Rattus norvegicus; assay: Compound was tested at 9.7e-6M for inhibition of spontaneous activity in rat isolated portal vein
Rattus norvegicus [8] = assay: Maximum fall in systolic blood pressure at interval from 1 to 6 hours at a dose of 300 mg/kg when administered perorally in rats; assay type: functional, Artery; settings: route oral; summary of the method: as §1

Compound | Max fall in blood pressure (Rattus norvegicus [1]) | Max fall in blood pressure (Rattus norvegicus [2]) | Max fall in blood pressure (Rattus norvegicus [3]) | also measured
CC(O)c1ccc2c(c1)[C@@H](N1CCCCC1)[C@H](O)C(C)(C)O2.Cl (stereo not given in full) | 20 mmHg | 115 mmHg |  | 
CC1(C)Oc2cc(C#N)ccc2[C@@H](N2CCCCC2)[C@@H]1O.Cl |  | 7 mmHg | 33 mmHg | 
CC1(C)Oc2ccc([N+](=O)[O-])cc2[C@@H](N2C3CCCC2CCC3)[C@@H]1O.CS(=O)(=O)O | 20 mmHg |  |  | 
CC1(C)Oc2ccc(C(=O)O)cc2[C@@H](N2CCCC2)[C@@H]1O | 2 mmHg |  |  | 
CC1(C)Oc2ccc(C#N)cc2[C@@H](N2CCCC2)[C@@H]1O.Cl |  |  |  | Max fall in blood pressure (Rattus norvegicus [4]): 117 mmHg; Max fall in blood pressure (Rattus norvegicus [5]): 43 mmHg; Max fall in blood pressure (Rattus norvegicus [6]): 15 mmHg; Inhibition (Rattus norvegicus [7]): 32%
COc1ccc2c(c1)[C@@H](N1CCCC1)[C@H](O)C(C)(C)O2.Cl |  | 29 mmHg | 17 mmHg | 
Cc1ccc2c(c1)[C@@H](N1CCCC1)[C@H](O)C(C)(C)O2.Cl |  |  | 9 mmHg | 
CN[C@@H]1c2cc([N+](=O)[O-])ccc2OC(C)(C)[C@H]1O.Cl |  | 21 mmHg | 43 mmHg | 
CC1(C)Oc2ccc([N+](=O)[O-])cc2[C@@H](NC2CC2)[C@@H]1O.CS(=O)(=O)O | 31 mmHg |  | 95 mmHg | 
CC(=O)c1ccc2c(c1)[C@@H](N1CCCCC1)[C@H](O)C(C)(C)O2.Cl | 51 mmHg | 65 mmHg | 127 mmHg | Max fall in blood pressure (Rattus norvegicus [4]): 12 mmHg
CS(=O)(=O)O.Cc1c([N+](=O)[O-])ccc2c1OC(C)(C)[C@@H](O)[C@@H]2N1CCCCC1 |  |  | 39 mmHg | 
CC1CCN([C@@H]2c3cc([N+](=O)[O-])ccc3OC(C)(C)[C@H]2O)CC1.Cl | 28 mmHg |  |  | 
CC1(C)Oc2ccc([N+](=O)[O-])cc2[C@@H](N2CCCCCC2)[C@@H]1O.Cl | 17 mmHg |  | 96 mmHg | 
CC1(C)Oc2ccc([N+](=O)[O-])cc2[C@@H](N2CCCCC2)[C@@H]1O.CS(=O)(=O)O | 105 mmHg |  |  | Max fall in blood pressure (Rattus norvegicus [4]): 73 mmHg; Max fall in blood pressure (Rattus norvegicus [5]): 28 mmHg
CC1(C)Oc2ccc(Cl)cc2[C@@H](N2CCCCC2)[C@@H]1O.Cl |  | 7 mmHg | 69 mmHg | 
COC(=O)C1=C(C)NC(C)=C(C(=O)OC)C1c1ccccc1[N+](=O)[O-] [NIFEDIPINE] |  |  |  | Max fall in blood pressure (Rattus norvegicus [4]): 51 mmHg; Max fall in blood pressure (Rattus norvegicus [5]): 33 mmHg; Max fall in blood pressure (Rattus norvegicus [6]): 20 mmHg
CC1(C)Oc2ccc([N+](=O)[O-])cc2[C@@H](N)[C@@H]1O.Cl |  | 23 mmHg | 45 mmHg | 
CC1(C)Oc2ccc3ccccc3c2[C@@H](N2CCCCC2)[C@@H]1O.Cl |  |  | 4 mmHg | 
CC1CCC(C)N1[C@@H]1c2cc([N+](=O)[O-])ccc2OC(C)(C)[C@H]1O.Cl (stereo not given in full) |  | 26 mmHg |  | 
CC1(C)Oc2ccc([N+](=O)[O-])cc2[C@@H](N2CCOCC2)[C@@H]1O.Cl | 23 mmHg | 55 mmHg | 70 mmHg | 
CC1(C)Oc2cc([N+](=O)[O-])ccc2[C@@H](N2CCCC2)[C@@H]1O.CS(=O)(=O)O | 99 mmHg |  |  | Max fall in blood pressure (Rattus norvegicus [4]): 90 mmHg; Max fall in blood pressure (Rattus norvegicus [5]): 44 mmHg
CC1(C)Oc2ccc([N+](=O)[O-])cc2[C@@H](NCCN2CCCC2)[C@@H]1O.Cl.Cl |  |  | 23 mmHg | 
CC(C)(C)N[C@@H]1c2cc([N+](=O)[O-])ccc2OC(C)(C)[C@H]1O.CS(=O)(=O)O |  |  | 7 mmHg | 
CC1(C)Oc2ccc(C(N)=O)cc2[C@@H](N2CCCCC2)[C@@H]1O.CS(=O)(=O)O | 9 mmHg |  | 30 mmHg | 
CC(C)N[C@@H]1c2cc([N+](=O)[O-])ccc2OC(C)(C)[C@H]1O.Cl |  |  | 36 mmHg | Max fall in blood pressure (Rattus norvegicus [8]): 69 mmHg

Compound | Max fall in blood pressure (Rattus norvegicus [1]) | Max fall in blood pressure (Rattus norvegicus [2]) | Max fall in blood pressure (Rattus norvegicus [3]) | also measured
CC1(C)Oc2cccc([N+](=O)[O-])c2[C@@H](N2CCCCC2)[C@@H]1O.Cl |  |  | 12 mmHg | 
CC1(C)Oc2ccc([N+](=O)[O-])cc2[C@@H](NCCCO)[C@@H]1O.Cl |  |  | 28 mmHg | 
CC1(C)Oc2cccc(C#N)c2[C@@H](N2CCCCC2)[C@@H]1O.Cl | 13 mmHg |  | 33 mmHg | 
Cc1ccc2c(c1)[C@@H](N1CCCCC1)[C@H](O)C(C)(C)O2.Cl | 34 mmHg | 44 mmHg | 43 mmHg | 
CC1(C)Oc2ccc([N+](=O)[O-])cc2[C@@H](N2CCN(c3ccccc3)CC2)[C@@H]1O.Cl | 10 mmHg |  |  | 
CC1(C)Oc2cc([N+](=O)[O-])ccc2[C@@H](N2CCCCC2)[C@@H]1O.Cl | 48 mmHg |  | 79 mmHg | Max fall in blood pressure (Rattus norvegicus [4]): 18 mmHg
CC1(C)Oc2ccc(F)cc2[C@@H](N2CCCCC2)[C@@H]1O.Cl | 16 mmHg |  | 26 mmHg | 
CC1(C)Oc2ccc([N+](=O)[O-])cc2[C@@H](N2CCCC2)[C@@H]1O.CS(=O)(=O)O | 98 mmHg |  |  | Max fall in blood pressure (Rattus norvegicus [4]): 79 mmHg; Max fall in blood pressure (Rattus norvegicus [5]): 52 mmHg
CC(=O)c1ccc2c(c1)[C@@H](N1CCCC1)[C@H](O)C(C)(C)O2.Cl | 53 mmHg | 66 mmHg | 78 mmHg | Max fall in blood pressure (Rattus norvegicus [4]): 39 mmHg
CCN(CC)[C@@H]1c2cc([N+](=O)[O-])ccc2OC(C)(C)[C@H]1O.Cl |  | 34 mmHg | 54 mmHg | 
CC1(C)Oc2ccc(N)cc2[C@@H](N2CCCC2)[C@@H]1O.Cl.Cl |  |  | 6 mmHg | 
CC1(C)Oc2c(C#N)cccc2[C@@H](N2CCCCC2)[C@@H]1O.Cl | 5 mmHg |  | 33 mmHg | 
CC1(C)Oc2ccc(C#N)cc2[C@@H](N2CCCCC2)[C@@H]1O.Cl | 107 mmHg |  |  | Max fall in blood pressure (Rattus norvegicus [4]): 88 mmHg; Max fall in blood pressure (Rattus norvegicus [5]): 35 mmHg; Max fall in blood pressure (Rattus norvegicus [6]): 29 mmHg
CC1(C)Oc2ccc([N+](=O)[O-])cc2[C@@H](NCC2CC2)[C@@H]1O.Cl |  |  | 13 mmHg | 
NNc1nncc2ccccc12 [HYDRALAZINE] | 113 mmHg |  |  | Max fall in blood pressure (Rattus norvegicus [4]): 65 mmHg; Max fall in blood pressure (Rattus norvegicus [5]): 32 mmHg; Inhibition (Rattus norvegicus [7]): 40%
CC1(C)Oc2c(ccc3ccccc23)[C@@H](N2CCCC2)[C@@H]1O |  |  | 4 mmHg | 
CC1(C)Oc2ccc([N+](=O)[O-])cc2[C@@H](NCCO)[C@@H]1O.Cl |  |  | 27 mmHg | 
C/C(=N\O)c1ccc2c(c1)[C@@H](N1CCCCC1)[C@H](O)C(C)(C)O2.CS(=O)(=O)O | 17 mmHg | 80 mmHg | 74 mmHg | 
CC(=O)Nc1ccc2c(c1)[C@@H](N1CCCCC1)[C@H](O)C(C)(C)O2.CS(=O)(=O)O | 6 mmHg |  | 14 mmHg | 
CN(C)[C@@H]1c2cc([N+](=O)[O-])ccc2OC(C)(C)[C@H]1O.Cl |  |  | 29 mmHg | 
CC1(C)Oc2ccccc2[C@@H](N2CCCC2)[C@@H]1O.Cl |  | 10 mmHg | 46 mmHg | 
CC1(C)Oc2ccc([N+](=O)[O-])cc2[C@@H](N2CCCCCCC2)[C@@H]1O.Cl | 53 mmHg | 82 mmHg |  | Max fall in blood pressure (Rattus norvegicus [4]): 34 mmHg
COC(=O)c1ccc2c(c1)[C@@H](N1CCCC1)[C@H](O)C(C)(C)O2.CS(=O)(=O)O | 58 mmHg | 65 mmHg |  | Max fall in blood pressure (Rattus norvegicus [4]): 14 mmHg
CC1(C)Oc2ccc(C(N)=O)cc2[C@@H](N2CCCC2)[C@@H]1O.CS(=O)(=O)O |  |  | 21 mmHg | 

Source: ChEMBL document CHEMBL1122483, “Synthesis and antihypertensive activity of substituted trans-4-amino-3,4-dihydro-2,2-dimethyl-2H-1-benzopyran-3-ols” (1983)
